Results: PMC5615865 (Research in Pharmaceutical Sciences, 2017)

Experiments:
Jack bean urease = Jack bean urease (Canavalia ensiformis, UniProt P07374); test: Urease inhibitory assay; type: biochemical; conditions: urea 25 mM, pH 7.4, 37°C, triplicate
Procedure, shortened: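 Enzyme solution (2 mg/mL stock) was mixed with urea and test compound at various concentrations in 100 mM sodium phosphate, pH 7.4, then incubated 30 min at 37°C. An aliquot was taken into phenol–nitroprusside and alkaline hypochlorite–NaOH reagents and incubated a further 30 min at 37°C, and A625 was read. % inhibition was calculated against the solvent-plus-enzyme control, and IC50 was fitted. Run in triplicate with a hydroxyurea standard.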

[1] = no reference given; cited from earlier work

Chain of Jack bean urease (P07374 whole entry, looked up): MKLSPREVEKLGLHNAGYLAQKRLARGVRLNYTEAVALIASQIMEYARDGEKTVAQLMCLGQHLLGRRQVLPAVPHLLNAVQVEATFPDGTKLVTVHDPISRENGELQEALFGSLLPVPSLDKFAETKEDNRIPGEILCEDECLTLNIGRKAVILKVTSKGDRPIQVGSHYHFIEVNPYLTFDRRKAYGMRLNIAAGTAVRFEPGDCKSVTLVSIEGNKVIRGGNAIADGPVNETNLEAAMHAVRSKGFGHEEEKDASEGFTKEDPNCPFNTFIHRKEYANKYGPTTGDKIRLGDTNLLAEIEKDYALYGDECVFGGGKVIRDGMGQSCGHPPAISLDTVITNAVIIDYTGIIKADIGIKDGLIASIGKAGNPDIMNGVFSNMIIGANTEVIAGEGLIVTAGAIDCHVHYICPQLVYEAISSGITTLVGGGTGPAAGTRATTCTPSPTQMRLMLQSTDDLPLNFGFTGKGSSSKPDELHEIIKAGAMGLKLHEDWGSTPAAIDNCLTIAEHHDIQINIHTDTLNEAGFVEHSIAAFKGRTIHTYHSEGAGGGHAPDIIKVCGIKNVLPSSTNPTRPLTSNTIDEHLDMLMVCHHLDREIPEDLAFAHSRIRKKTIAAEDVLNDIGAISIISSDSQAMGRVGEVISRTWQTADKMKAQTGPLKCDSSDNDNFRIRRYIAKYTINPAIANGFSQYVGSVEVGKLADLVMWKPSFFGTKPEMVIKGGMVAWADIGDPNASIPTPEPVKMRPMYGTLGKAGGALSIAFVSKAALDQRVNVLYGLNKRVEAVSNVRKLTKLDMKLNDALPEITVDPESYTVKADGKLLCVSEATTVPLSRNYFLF

| IC50 (Jack bean urease) [µM] | Compound | pKa [1] |
| --- | --- | --- |
| 100 | NC(=O)NO [hydroxyurea] | – |
| – | COC(=O)CC(C)=O [methyl acetoacetate] | 11.0 |
